Source: PubChem
HIF activator = HIF pathway transcriptional activators, primary screen, cell-based, U2OS HRE-luciferase, luminescence | U2OS HRE-luciferase reporter; normalized: DMSO 0%, desferrioxamine 100% | activation, % at 7.5 µM (by protocol) | 300,000 tested, 0.32% active | AID 1910, 2009;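 active = mean activation of at least 10% of the iron chelator positive control signal, with at least half of replicates also reaching 10%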
PP1 counter = PP1-alpha phosphatase inhibitors, primary screen, counter-screen for PP5 inhibitor project, biochemical, fluorescence, OMFP substrate, single point; Serine/threonine-protein phosphatase PP1-alpha catalytic subunit (Homo sapiens), P62136; purified PP1alpha; inhibition, % at 6.7 µM; 320,000 tested, 0.9% active; AID 2235, 2010;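 active = inhibition above the mean inhibition of all tested compounds plus 3 SD, computed separately for each screening campaign, cut at about 15% in these data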
Target sequence (P62136 whole entry, looked up): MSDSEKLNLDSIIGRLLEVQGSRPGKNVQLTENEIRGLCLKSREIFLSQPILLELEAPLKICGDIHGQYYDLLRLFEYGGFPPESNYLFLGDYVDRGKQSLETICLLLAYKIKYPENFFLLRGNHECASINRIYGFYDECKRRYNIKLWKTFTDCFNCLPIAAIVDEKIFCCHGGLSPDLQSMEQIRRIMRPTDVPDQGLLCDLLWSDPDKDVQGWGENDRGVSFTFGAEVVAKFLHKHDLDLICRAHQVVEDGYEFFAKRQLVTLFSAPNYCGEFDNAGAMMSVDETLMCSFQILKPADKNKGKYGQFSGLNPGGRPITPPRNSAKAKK
DNA FID counter = compounds displacing fluorescent DNA intercalator, primary screen, artefact control for HCV NS3 helicase inhibitor project, biochemical, FID fluorescence | DNA fluorescent intercalator displacement | inhibition, % at 7.9 µM | 290,000 tested, 0.17% active | AID 1845, 2009; in the data active = inhibition above about 37%;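 note: 0% = vehicle and 100% = reference compound; higher means more ethidium bromide displaced from hairpin DNA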
NS3 helicase inh = inhibitors of HCV NS3 helicase, primary screen, biochemical, Cy5 molecular beacon fluorescence. NS3 helicase DNA unwinding. 290,000 tested, 0.56% active. Hepatitis C virus NS3 helicase. AID 1800, 2009. inhibition, % at 10.9 µM;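 active = inhibition above the mean of all tested compounds plus 3 SD, set per campaign, cut at about 35% in these data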;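 note: 0% = DMSO wells and 100% = thioflavine S control wells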
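System: HCV NS3 helicase fragment; control set: DMSO and thioflavine S; technique: Cy5 fluorescence at 0 and 60 min, beacon hairpin quenching; reagent: beacon DNA duplex substrate plus ATP; replicates: singlicate; schedule: 1 h reaction at 25 °C, ATP-initiated; medium: MOPS buffer pH 6.5 with MgCl2, DTT, Tween20, BSA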
PP5 primary = PP5 phosphatase inhibitors, primary screen, biochemical, fluorescence. purified PP5c, OMFP substrate fluorescence. inhibition, % at 6.7 µM. Serine/threonine-protein phosphatase 5 (Homo sapiens), P53041. 320,000 tested, 0.18% active;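 active = inhibition above the campaign's mean inhibition across all tested compounds plus 3 SD, cut at about 9.5% in these data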;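 note: 0% = DMSO only and 100% = 100 µM cantharidin control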
PP1 inh confirm = PP1 phosphatase inhibitors, confirmation, biochemical, fluorescence, OMFP substrate, triplicate; purified PP1alpha; inhibition, % at 6.7 µM; shares compounds with PP1 counter; 1,900 tested, 52% active;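 active = mean PP1 inhibition above a set limit taken from the earlier primary screen, cut at about 15% in these data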
PP5 inh counter = PP5 phosphatase inhibition by PP1 hits, confirmation, counter-screen for PP1 inhibitor project, biochemical, fluorescence, triplicate; shares compounds with PP1 counter; purified PP5c, OMFP fluorescence; inhibition, % at 6.7 µM; 1,900 tested, 4% active; AID 2360, 2010;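 active = mean PP5 inhibition over triplicate wells above about 9.5% taken from the earlier PP1 screen, limit read from the data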
* marks the source's active call; other numbers are inactive results. The list is not random: actives were taken first. Their share in the collection is about 1.9%.

For CCOc1ccc(NC(=O)NC2CCCc3ccccc32)cc1 (stereo not given) the results were HIF activator 1, PP1 counter -4, DNA FID counter -21, NS3 helicase inh 0 and PP5 primary 0.
For CCCCCCCCC/C(=N\O)c1ccccn1 the results were HIF activator 4, PP1 counter 32*, DNA FID counter -14, NS3 helicase inh 3, PP5 primary 5, PP1 inh confirm 28* and PP5 inh counter -5.
`CCOC(=O)c1cc(-c2ccccc2)nc2c1c(C)nn2-c1ccccn1` gave HIF activator 0, PP1 counter 31*, DNA FID counter -13, NS3 helicase inh 0, PP5 primary 1, PP1 inh confirm 32* and PP5 inh counter -3.
N#CCCN(C(=O)COC(=O)CCc1nc2ccccc2c(=O)[nH]1)c1ccccc1F was read as PP1 counter 2 and PP5 primary 3.
Screening CCN(CC)CCNC(=O)C(=O)Nc1cc2c3c(c1)CCN3C(=O)CC2 returned HIF activator 0, PP1 counter 18*, DNA FID counter -2, NS3 helicase inh 12, PP5 primary -2, PP1 inh confirm 1 and PP5 inh counter 4.
For COc1cccc(CN2CCN(c3nc4nonc4nc3N3CCCCC3)CC2=O)c1 the results were HIF activator 0, PP1 counter -4, DNA FID counter -5, NS3 helicase inh -2 and PP5 primary 3.
Screening CC(C)(C)c1cc(NS(=O)(=O)c2cccs2)no1 returned HIF activator -36, PP1 counter 1, DNA FID counter 1, NS3 helicase inh 10 and PP5 primary 2.
`CN(CC(=O)Nc1ccc(S(=O)(=O)N2CCCC2)cc1)CC(=O)Nc1ccc(F)c(F)c1F` gave HIF activator -1, PP1 counter 0, DNA FID counter -19, NS3 helicase inh -6 and PP5 primary 2.
Screening Cn1c(O)c(/C=N/NC(=O)c2cc3ccccc3cc2O)c2ccccc21 returned HIF activator inconclusive, PP1 counter 22*, DNA FID counter -14, NS3 helicase inh -5, PP5 primary 3, PP1 inh confirm 16* and PP5 inh counter -3.
`S=c1[nH]nc(-c2cc(-c3ccccc3)n[nH]2)n1/N=C/c1ccc(Br)s1` gave HIF activator 0, PP1 counter 28*, DNA FID counter -10, NS3 helicase inh 19, PP5 primary -2, PP1 inh confirm 33* and PP5 inh counter -2.
`Cn1cc(C(=O)N2CCCCCC2)c(=O)c2cc(S(=O)(=O)N3CCCCC3)ccc21` gave HIF activator 0, PP1 counter -2, DNA FID counter -30, NS3 helicase inh 7 and PP5 primary 1.
For Cc1ccc(C(=O)CSc2nnc(CNc3ccc(C)cc3C)n2Cc2ccco2)cc1 the results were HIF activator -1, PP1 counter 10, DNA FID counter -21, NS3 helicase inh 23 and PP5 primary 7.
CC1(c2ccccc2)CC(C)(C)N2C(=O)C(=O)c3cccc1c32 (stereo not given) was read as HIF activator -1, PP1 counter 24*, DNA FID counter -19, NS3 helicase inh 16, PP5 primary 0, PP1 inh confirm 18* and PP5 inh counter -2.
`CCN(C(=O)CN1C(=O)S/C(=C\C=C\c2ccccc2)C1=O)C1CCS(=O)(=O)C1` (stereo not given) gave HIF activator 3, PP1 counter 14, DNA FID counter -50, NS3 helicase inh -15 and PP5 primary 0.
Screening Cc1cccc(NC(=S)N(CCN(C)C)Cc2cc3cc(C)ccc3[nH]c2=O)c1 returned HIF activator -1, PP1 counter -3, DNA FID counter 21, NS3 helicase inh -14 and PP5 primary -1.
For Cc1ccc(S(=O)(=O)c2c(N)n(CCCN(C)C)c3nc4ccccc4nc23)cc1 the results were HIF activator 0, PP1 counter -1, DNA FID counter 20, NS3 helicase inh -52 and PP5 primary 0.
COc1ccc(CN2C(=O)Cc3c2nc(N)c2c(N)nc(N4CCCCC4)c(C#N)c32)cc1 was read as HIF activator 0, PP1 counter 26*, DNA FID counter -11, NS3 helicase inh 29, PP5 primary 8, PP1 inh confirm 34* and PP5 inh counter 52*.
Screening CCCN(CCC)CCCNC(=S)Nc1ccc2nc(N3CCN(CC)CC3)cc(C)c2c1 returned HIF activator 1, PP1 counter -2, DNA FID counter 37, NS3 helicase inh -1 and PP5 primary 3.
`O=C(Nc1nc(-c2ccco2)c(-c2ccco2)s1)c1cnccn1` gave HIF activator -22, PP1 counter 23*, PP5 primary 0, PP1 inh confirm 12 and PP5 inh counter -2.
Screening O=C(Nc1ccc2oc(-c3cccc4ccccc34)nc2c1)c1ncn[nH]1 returned HIF activator 5, PP1 counter 26*, DNA FID counter 2, NS3 helicase inh 5, PP5 primary -1, PP1 inh confirm 4 and PP5 inh counter -2.
Screening O=C1N=C(N2CCN(c3cccc4ccccc34)CC2)S/C1=C/c1cccs1 returned HIF activator 0, PP1 counter 24*, DNA FID counter -1, NS3 helicase inh -6, PP5 primary 3, PP1 inh confirm 19* and PP5 inh counter -3.
`CCc1cc2c(=O)c(-c3nc(C)cs3)coc2cc1O` gave HIF activator 2, PP1 counter 20*, DNA FID counter -1, NS3 helicase inh -6, PP5 primary 0, PP1 inh confirm 12 and PP5 inh counter -4.
`O=C(CCNc1n[nH]c(=O)[nH]c1=O)N/N=C/c1ccc(C(F)(F)F)cc1` gave HIF activator -1, PP1 counter -2, DNA FID counter -4, NS3 helicase inh 0 and PP5 primary -1.
Screening CC(C)NCC(O)c1ccc2ccccc2c1 (stereo not given) returned PP1 counter 5 and PP5 primary -2.
